From ChEMBL document CHEMBL3044632, “Synthesis, crystal structure, and biological activity of 4-methyl-1,2,3-thiadiazole-containing 1,2,4-triazolo[3,4-b][1,3,4]thiadiazoles” (J Agric Food Chem, 2010)

Legend:
[1] = test system: Colletotrichum lagenaria; experiment: Fungicide activity against Colletotrichum lagenaria assessed as growth inhibition at 50 ug/mL at 24 to 26 degC measured after 2 days; type: functional; conditions: 48 h, read-out: GI
[2] = test system: Mycosphaerella arachidis; experiment: Fungicide activity against Mycosphaerella arachidis assessed as growth inhibition at 50 ug/mL at 24 to 26 degC measured after 2 days; type: functional; conditions: 48 h, read-out: GI
[3] = test system: Nicotiana tabacum; experiment: Phytotoxicity against Nicotiana tabacum (tobacco) plant at 50 to 500 ug/mL; type: organism-based; conditions: in vivo
[4] = test system: Tobacco mosaic virus; experiment: Antiviral activity against Tobacco mosaic virus (TMV) infected leaves assessed as viral inhibition at 100 ug/mL at 25 degC for 72 hr; type: functional
Procedure, shortened: (§1)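 Systemic acquired resistance induction was assayed in a tobacco–TMV system. The antivirus inhibition ratio was calculated from the average number of viral lesions on inoculated leaves, relative to the corresponding control.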

[5] = test system: Cercospora beticola; experiment: Fungicide activity against Cercospora beticola assessed as growth inhibition at 50 ug/mL at 24 to 26 degC measured after 2 days; type: functional; conditions: 48 h, read-out: GI
[6] = test system: Thanatephorus cucumeris; experiment: Fungicide activity against Thanatephorus cucumeris assessed as growth inhibition at 50 ug/mL at 24 to 26 degC measured after 2 days; type: functional; conditions: 48 h, read-out: GI
[7] = test system: Alternaria solani; experiment: Fungicide activity against Alternaria solani assessed as growth inhibition at 50 ug/mL at 24 to 26 degC measured after 2 days; type: functional; conditions: 48 h, read-out: GI
[8] = test system: Tobacco mosaic virus; experiment: Antiviral activity against Tobacco mosaic virus (TMV) infected leaves assessed as viral inhibition at 500 ug/mL at 25 degC for 72 hr; type: functional; procedure, shortened: as §1
[9] = test system: Phytophthora infestans; experiment: Fungicide activity against Phytophthora infestans assessed as growth inhibition at 50 ug/mL at 24 to 26 degC measured after 2 days; type: functional; conditions: 48 h, read-out: GI
[10] = test system: Botryosphaeria berengeriana; experiment: Fungicide activity against Botryosphaeria berengeriana assessed as growth inhibition at 50 ug/mL at 24 to 26 degC measured after 2 days; type: functional; conditions: 48 h, read-out: GI
[11] = test system: Puccinia triticina; experiment: Fungicide activity against Puccinia triticina assessed as growth inhibition at 50 ug/mL at 24 to 26 degC measured after 2 days; type: functional; conditions: 48 h, read-out: GI
[12] = test system: Fusarium oxysporum; experiment: Fungicide activity against Fusarium oxysporum assessed as growth inhibition at 50 ug/mL at 24 to 26 degC measured after 2 days; type: functional; conditions: 48 h, read-out: GI
[13] = test system: Fusarium graminearum; experiment: Fungicide activity against Fusarium graminearum assessed as growth inhibition at 50 ug/mL at 24 to 26 degC measured after 2 days; type: functional; conditions: 48 h, read-out: GI
[14] = test system: Botrytis cinerea; experiment: Fungicide activity against Botryotinia fuckeliana assessed as growth inhibition at 50 ug/mL at 24 to 26 degC measured after 2 days; type: functional; conditions: 48 h, read-out: GI
[15] = test system: Rhizoctonia solani; experiment: Fungicide activity against Rhizoctonia solani Kuhn assessed as growth inhibition at 50 ug/mL at 24 to 26 degC measured after 2 days; type: functional; conditions: 48 h, read-out: GI
[16] = test system: Tobacco mosaic virus; experiment: Antiviral activity against Tobacco mosaic virus (TMV) infected leaves assessed as viral inhibition at 50 ug/mL at 25 degC for 72 hr; type: functional; procedure, shortened: as §1

| Compound | inhibition of growth at 50 µg/mL [1] | inhibition of growth at 50 µg/mL [2] | Activity [3] | inhibition at 100 µg/mL [4] | inhibition of growth at 50 µg/mL [5] | inhibition of growth at 50 µg/mL [6] | inhibition of growth at 50 µg/mL [7] | inhibition at 500 µg/mL [8] | inhibition of growth at 50 µg/mL [9] | inhibition of growth at 50 µg/mL [10] | inhibition of growth at 50 µg/mL [11] | inhibition of growth at 50 µg/mL [12] | inhibition of growth at 50 µg/mL [13] | inhibition of growth at 50 µg/mL [14] | inhibition of growth at 50 µg/mL [15] | inhibition at 50 µg/mL [16] |
| --- | --- | --- | --- | --- | --- | --- | --- | --- | --- | --- | --- | --- | --- | --- | --- | --- |
| Cc1nnsc1C1=NNC2SC(c3ccco3)=NN12 (stereo not given) | 0% | 36.4% | Toxic | 20% | 42.9% | 45.1% | 43.3% | 23.5% | 14.7% | 29% | 21% | 22.2% | – | – | – | – |
| Cc1nnsc1C1=NNC2SC(c3cccc(F)c3)=NN12 (stereo not given) | 0% | 23.5% | Toxic | 24.2% | 27.3% | 32.8% | 37.1% | 30.7% | 0% | 54.1% | – | 10% | 40.5% | 75% | – | – |
| CCc1cc(C2=NN3C(c4snnc4C)=NNC3S2)nn1C (stereo not given) | 0% | 7.7% | Toxic | – | 0% | 30.4% | 9.5% | – | 4.8% | 12.8% | 10% | 47.2% | – | – | 19.4% | 34.8% |
| Cc1nnsc1C1=NNC2SC(c3ccc([N+](=O)[O-])cc3)=NN12 (stereo not given) | 13.8% | 30.8% | Toxic | 16.7% | 14.3% | 32.4% | 26.7% | 52.9% | 22.2% | 34.9% | – | 20.9% | 11.9% | 60% | – | – |
| Cc1nnsc1C1=NNC2SC(/C=C/c3ccccc3)=NN12 (stereo not given) | 26.9% | 27.6% | Toxic | 16.7% | 13.3% | 33.3% | 31.3% | 27.8% | 18.2% | 40.5% | – | 9.1% | 17.5% | 81.8% | – | – |
| Cc1nnsc1C1=NNC2SC(c3ccccc3OC(F)(F)F)=NN12 (stereo not given) | 45.5% | 7.7% | Toxic | – | 0% | 35.7% | 4.8% | – | 0% | 15.4% | 0% | 86% | – | – | 5.6% | 25% |
| Cc1nnsc1C1=NNC2SC(c3c(-c4ccccc4)noc3C)=NN12 (stereo not given) | 13.6% | 30% | Toxic | – | 10% | 25.4% | 33.3% | – | 7.4% | 8.9% | – | 13.8% | 27.3% | 46.2% | – | 14.6% |
| Cc1nnsc1C1=NNC2SC(CCl)=NN12 (stereo not given) | 4.3% | 34.8% | Toxic | – | 21.4% | 38.4% | 23.8% | – | 11.4% | 33.3% | – | 25% | 33.3% | 65.2% | – | 29.2% |
| COc1ccc(C2=NN3C(c4snnc4C)=NNC3S2)cc1 (stereo not given) | 18.2% | 7.7% | Toxic | – | 0% | 46.4% | 0% | – | 4.8% | 7.7% | 10% | 44.4% | – | – | 11.1% | 17.9% |
| CCCC1=NN2C(c3snnc3C)=NNC2S1 (stereo not given) | 50% | 62.1% | Toxic | – | 33.3% | 77.8% | 34.4% | – | 75.8% | 40.5% | – | 93% | 75% | 84.9% | – | 0% |
| Cc1nnsc1C1=NNC2SC(c3ccc(OC(F)(F)F)cc3)=NN12 (stereo not given) | 18.2% | 15.4% | Toxic | – | 0% | 30.4% | 9.5% | – | 4.8% | 17.9% | 70% | 44.4% | – | – | 11.1% | 10.2% |
| Cc1nnsc1C1=NNC2SC(c3ccccc3F)=NN12 (stereo not given) | 11.8% | 18.2% | Toxic | 9.5% | 23.8% | 58.8% | 40% | 53.6% | 20% | 24.2% | 21.1% | 19.4% | – | – | – | – |
| Cc1nnsc1C1=NNC2SC(c3cccc(OC(F)(F)F)c3)=NN12 (stereo not given) | 13.8% | 23.1% | Toxic | 30% | 35.7% | 35.2% | 23.7% | 37.5% | 17.8% | 25.6% | – | 18.6% | 4.8% | 68.9% | – | – |
